# Measured values gathered from unrelated publications.
# Compare with care: the assays were run in different laboratories.
# Target: Dual specificity tyrosine-phosphorylation-regulated kinase 3 (DYRK3, Homo sapiens, UniProt O43781)
SMILES,test,conditions,endpoint,value
O=C(Nc1cnn(-c2csc(C(=O)NC3COC3)c2)c1)Nc1ccccc1Cl,"enzyme activity, inhibitor",5 µM,remaining activity,93.3%
O=C(O)c1ccc2c(c1)nc(NCCc1cccc(Cl)c1)c1ncncc12,"enzyme activity, inhibitor, radiometric",1 µM,remaining activity,37%
COc1cc(-c2cc(-c3ccc(N4CCNCC4)cc3)cnc2C)cc(OC)c1OC,"enzyme activity, inhibitor",0.1 µM,inhibition,1%
CCCS(=O)(=O)Nc1ccc(F)c(C(=O)c2c[nH]c3ncc(-c4ccc(Cl)cc4)cc23)c1F,"enzyme activity, inhibitor",1 µM,inhibition,< 10%
O=C(O)c1ccc2c(c1)nc(NCc1ccccc1)c1ncncc12,"enzyme activity, inhibitor, radiometric",1 µM,remaining activity,31%
COc1cc2ncnc(Nc3ccc(Oc4ccccc4)cc3C)c2cc1OC,"enzyme activity, inhibitor",1 µM,inhibition,1%
CN(c1ncccc1CNc1nc(Nc2ccc3c(c2)CC(=O)N3)ncc1C(F)(F)F)S(C)(=O)=O,"enzyme activity, inhibitor",1 µM,inhibition,66.8%
O=C1NC(=O)c2cc(Nc3ccc(F)cc3)c(Nc3ccc(F)cc3)cc21,cell-free assay,0.5 µM,remaining signal,97.1%
Cn1cncc1C1=CN(c2ncnc3[nH]cnc23)CCS1,"enzyme activity, inhibitor, radiometric",2 µM,inhibition,90.9%
O=C(O)c1ccc2c(c1)nc(NCc1ccccc1)c1ccncc12,"enzyme activity, inhibitor, radiometric",1 µM,remaining activity,21%
Oc1cccc(-c2nc(N3CCOCC3)c3oc4ncccc4c3n2)c1,"enzyme activity, inhibitor",10 µM,remaining activity,64%
COc1cc(/C=C/C(=O)CC(=O)/C=C/c2ccc(O)c(OC)c2)ccc1O,"enzyme activity, inhibitor",1 µM,activity vs control,11%
Cn1cnc(Br)c1C1=CN(c2ncnc3[nH]cnc23)CCS1,"enzyme activity, inhibitor, radiometric",2 µM,inhibition,98%
O=C(O)c1ccc2c(c1)nc(Nc1cccc(F)c1)c1ncncc12,"enzyme activity, inhibitor, radiometric",1 µM,remaining activity,9%
